Assay results as given in ChEMBL document CHEMBL5357066, “Development of Novel Membrane Disrupting Lipoguanidine Compounds Sensitizing Gram-Negative Bacteria to Antibiotics” (ACS Med Chem Lett, 2024).
Converted amounts (≈) assume the structure as drawn.

Tests used:
Klebsiella pneumoniae [1] = assay: Antibacterial activity against ESBL Klebsiella pneumoniae NCTC 13368 assessed as bacterial growth inhibition incubated for overnight by microbroth dilution method
Pseudomonas aeruginosa [2] = assay: Antibacterial activity against Pseudomonas aeruginosa NCTC 13437 assessed as bacterial growth inhibition incubated for overnight by microbroth dilution method; format: functional
Procedure, shortened: (§1)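 Broth microdilution in Tryptic Soy Broth. DMSO stocks were diluted in TSB as 2-fold series. Overnight TSB cultures were back-diluted to OD 0.01 and mixed 1:1 with compound. Incubation was overnight at 37 °C. MIC was the lowest concentration without visible growth (<0.1 OD600). DMSO vehicle was checked at equivalent concentrations.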

Acinetobacter baumannii [3] = assay: Antibacterial activity against Acinetobacter baumannii ATCC 17978 assessed as bacterial growth inhibition incubated for overnight by microbroth dilution method; format: functional
Procedure, shortened: as §1

Acinetobacter baumannii [4] = assay: Antibacterial activity against Acinetobacter baumannii AYE assessed as bacterial growth inhibition incubated for overnight by microbroth dilution method; format: functional
Procedure, shortened: as §1

Klebsiella pneumoniae [5] = assay: Antibacterial activity against Klebsiella pneumoniae M6 assessed as bacterial growth inhibition incubated for overnight by microbroth dilution method
Escherichia coli [6] = assay: Antibacterial activity against Escherichia coli NCTC 12923 assessed as bacterial growth inhibition incubated for overnight by microbroth dilution method; format: functional
Procedure, shortened: as §1

Pseudomonas aeruginosa [7] = assay: Antibacterial activity against Pseudomonas aeruginosa PAO1 assessed as bacterial growth inhibition incubated for overnight by microbroth dilution method; format: functional
Procedure, shortened: as §1

Pseudomonas aeruginosa [8] = assay: Synergistic antibacterial activity against Pseudomonas aeruginosa NCTC 13437 assessed as rifampicin MIC at <=0.25 times MIC incubated for overnight by microbroth dilution checkerboard assay; format: functional
Procedure, shortened: (§2)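 Checkerboard microdilution in Tryptic Soy Broth, run like the MIC assay. Overnight TSB cultures were back-diluted to OD 0.01 and added 1:1 to the combined two-fold series of both agents, then incubated overnight at 37 °C. Growth/no-growth was called at <0.1 OD600. MICs alone were read on the same plates. FIC index came from the most synergistic well; three independent repeats, mean ± SD.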

Acinetobacter baumannii [9] = assay: Synergistic antibacterial activity against Acinetobacter baumannii ATCC 17978 assessed as fold change in rifampicin MIC at <=0.25 times MIC incubated for overnight by microbroth dilution checkerboard assay relative to rifampicin alone; format: functional
Procedure, shortened: (§3)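 Checkerboard microdilution under MIC conditions (TSB, overnight, 37 °C). Two-fold series of each agent were combined on one plate before bacteria were added, and single-agent MICs were measured on the same plate. FIC = sum of combination MIC/alone MIC for each agent, taken from the most synergistic well. Three independent repeats, mean ± SD. ≤0.5 was taken as strong synergy and 0.5–<1 as weak.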

Pseudomonas aeruginosa [10] = assay: Synergistic antibacterial activity against Pseudomonas aeruginosa NCTC 13437 assessed as fold change in rifampicin MIC at <=0.25 times MIC incubated for overnight by microbroth dilution checkerboard assay relative to rifampicin alone; format: functional
Procedure, shortened: as §2

Escherichia coli [11] = assay: Synergistic antibacterial activity against Escherichia coli NCTC 12923 assessed as rifampicin MIC at <=0.25 times MIC incubated for overnight by microbroth dilution checkerboard assay; format: functional
Procedure, shortened: as §3

Klebsiella pneumoniae [12] = assay: Synergistic antibacterial activity against Klebsiella pneumoniae NCTC 13368 assessed as fold change in rifampicin MIC at <=0.25 times MIC incubated for overnight by microbroth dilution checkerboard assay relative to rifampicin alone; format: functional
Procedure, shortened: (§4)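 Checkerboard run under the MIC conditions (TSB, overnight, 37 °C). Antibiotic and lipoguanidine 2-fold series were combined on one plate before bacteria were added. Growth/no-growth was scored as for the MIC (<0.1 OD600). Single-agent MICs were measured on the same plates. Three independent repeats were done.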

Klebsiella pneumoniae [13] = assay: Synergistic antibacterial activity against […] Klebsiella pneumoniae M6 assessed as rifampicin MIC at <=0.25 times MIC incubated for overnight by microbroth dilution checkerboard assay; format: functional
Procedure, shortened: as §4

Escherichia coli [14] = assay: Synergistic antibacterial activity against Escherichia coli NCTC 12923 assessed as fold change in rifampicin MIC at <=0.25 times MIC incubated for overnight by microbroth dilution checkerboard assay relative to rifampicin alone; format: functional
Procedure, shortened: as §3

Acinetobacter baumannii [15] = assay: Synergistic antibacterial activity against Acinetobacter baumannii AYE assessed as fold change in rifampicin MIC at <=0.25 times MIC incubated for overnight by microbroth dilution checkerboard assay relative to rifampicin alone; format: functional
Procedure, shortened: as §3

Acinetobacter baumannii [16] = assay: Synergistic antibacterial activity against Acinetobacter baumannii AYE assessed as rifampicin MIC at <=0.25 times MIC incubated for overnight by microbroth dilution checkerboard assay; format: functional
Procedure, shortened: as §3

Klebsiella pneumoniae [17] = assay: Synergistic antibacterial activity against Klebsiella pneumoniae NCTC 13368 assessed as rifampicin MIC at <=0.25 times MIC incubated for overnight by microbroth dilution checkerboard assay; format: functional
Procedure, shortened: as §3

Pseudomonas aeruginosa [18] = assay: Synergistic antibacterial activity against Pseudomonas aeruginosa PAO1 assessed as rifampicin MIC at <=0.25 times MIC incubated for overnight by microbroth dilution checkerboard assay; format: functional
Procedure, shortened: as §2

Acinetobacter baumannii [19] = assay: Synergistic antibacterial activity against Acinetobacter baumannii ATCC 17978 assessed as rifampicin MIC at <=0.25 times MIC incubated for overnight by microbroth dilution checkerboard assay; format: functional
Procedure, shortened: as §3

Pseudomonas aeruginosa [20] = assay: Synergistic antibacterial activity against Pseudomonas aeruginosa PAO1 assessed as fold change in rifampicin MIC at <=0.25 times MIC incubated for overnight by microbroth dilution checkerboard assay relative to rifampicin alone; format: functional
Procedure, shortened: as §2

Enterococcus faecium = assay: Antibacterial activity against vancomycin resistant Enterococcus faecium NCTC 12204 assessed as bacterial growth inhibition incubated for overnight by microbroth dilution method; format: functional
Procedure, shortened: (§5)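 Microbroth dilution in Tryptic Soy Broth. DMSO stocks were diluted in TSB as 2-fold series. Overnight TSB cultures were back-diluted to OD 0.01 and mixed 1:1 with compound. Incubation was overnight at 37 °C. MIC is the lowest concentration with no visible growth (<0.1 OD600). DMSO at equivalent concentrations was checked.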

Staphylococcus aureus [21] = assay: Antibacterial activity against methicillin sensitive Staphylococcus aureus 1199B assessed as bacterial growth inhibition incubated for overnight by microbroth dilution method; format: functional
Procedure, shortened: as §5

Enterococcus faecalis [22] = assay: Antibacterial activity against vancomycin resistant Enterococcus faecalis NCTC 12201 assessed as bacterial growth inhibition incubated for overnight by microbroth dilution method; format: functional
Procedure, shortened: as §5

Staphylococcus aureus [23] = assay: Antibacterial activity against methicillin sensitive Staphylococcus aureus ATCC 9144 assessed as bacterial growth inhibition incubated for overnight by microbroth dilution method; format: functional
Procedure, shortened: as §5

Staphylococcus aureus [24] = assay: Antibacterial activity against methicillin resistant Staphylococcus aureus NCTC 13616 assessed as bacterial growth inhibition incubated for overnight by microbroth dilution method; format: functional
Procedure, shortened: as §5

Staphylococcus aureus [25] = assay: Antibacterial activity against methicillin resistant Staphylococcus aureus USA 300 assessed as bacterial growth inhibition incubated for overnight by microbroth dilution method; format: functional
Procedure, shortened: as §5

Enterococcus faecalis [26] = assay: Antibacterial activity against vancomycin sensitive Enterococcus faecalis NCTC 775 assessed as bacterial growth inhibition incubated for overnight by microbroth dilution method

| SMILES | MIC (Klebsiella pneumoniae [1]) | MIC (Pseudomonas aeruginosa [2]) | MIC (Acinetobacter baumannii [3]) | MIC (Acinetobacter baumannii [4]) | MIC (Klebsiella pneumoniae [5]) | MIC (Escherichia coli [6]) | MIC (Pseudomonas aeruginosa [7]) | MIC (Pseudomonas aeruginosa [8]) | fold change (FC) (Acinetobacter baumannii [9]) | fold change (FC) (Pseudomonas aeruginosa [10]) | MIC (Escherichia coli [11]) | fold change (FC) (Klebsiella pneumoniae [12]) | MIC (Klebsiella pneumoniae [13]) | fold change (FC) (Escherichia coli [14]) | fold change (FC) (Acinetobacter baumannii [15]) | MIC (Acinetobacter baumannii [16]) | MIC (Klebsiella pneumoniae [17]) | MIC (Pseudomonas aeruginosa [18]) | MIC (Acinetobacter baumannii [19]) | fold change (FC) (Pseudomonas aeruginosa [20]) | also measured |
| --- | --- | --- | --- | --- | --- | --- | --- | --- | --- | --- | --- | --- | --- | --- | --- | --- | --- | --- | --- | --- | --- |
| CO[C@H]1/C=C/O[C@@]2(C)Oc3c(C)c(O)c4c(O)c(c(/C=N/N5CCN(C)CC5)c(O)c4c3C2=O)NC(=O)/C(C)=C\C=C\[C@H](C)[C@H](O)[C@@H](C)[C@@H](O)[C@@H](C)[C@H](OC(C)=O)[C@@H]1C [RIFAMPIN] | 32 µg/mL (≈ 38.9 µM) | 32 µg/mL (≈ 38.9 µM) | 4 µg/mL (≈ 4.86 µM) | 16 µg/mL (≈ 19.4 µM) | 32 µg/mL (≈ 38.9 µM) | 16 µg/mL (≈ 19.4 µM) | 32 µg/mL (≈ 38.9 µM) |  |  |  |  |  |  |  |  |  |  |  |  |  |  |
| CCCCCCCCCCCCCCCCCCNC(=O)NCCCCN |  |  |  |  |  |  |  | 16 µg/mL | 0 | 0 | 16 µg/mL | 0 | 16 µg/mL | 0 | 0 | 0.5 µg/mL | 32 µg/mL | 16 µg/mL | 2 µg/mL | 0 |  |
| CCCCCCCC/C=C\CCCCCCCCNC(=N)NCCN(CCN)CCN | > 128 µg/mL | 32 µg/mL (≈ 72.9 µM) | 64 µg/mL (≈ 146 µM) | 128 µg/mL (≈ 292 µM) | > 128 µg/mL | 8 µg/mL (≈ 18.2 µM) | 64 µg/mL (≈ 146 µM) |  |  |  |  |  |  |  |  |  |  |  |  |  | MIC (Enterococcus faecium): 4 µg/mL (≈ 9.12 µM); MIC (Staphylococcus aureus [21]): 4 µg/mL (≈ 9.12 µM); MIC (Enterococcus faecalis [22]): 4 µg/mL (≈ 9.12 µM); MIC (Staphylococcus aureus [23]): 8 µg/mL (≈ 18.2 µM); MIC (Staphylococcus aureus [24]): 4 µg/mL (≈ 9.12 µM); MIC (Staphylococcus aureus [25]): 4 µg/mL (≈ 9.12 µM); MIC (Enterococcus faecalis [26]): 4 µg/mL (≈ 9.12 µM) |
| CCCCCCCCCCNC(=N)NCCCC | 16 µg/mL (≈ 62.6 µM) |  | 16 µg/mL (≈ 62.6 µM) | 16 µg/mL (≈ 62.6 µM) |  | 16 µg/mL (≈ 62.6 µM) |  | 16 µg/mL | >=4 | 0 | ≤ 0.125 µg/mL | >=4 | ≤ 0.125 µg/mL | >=4 | >=4 | ≤ 0.125 µg/mL | ≤ 0.125 µg/mL | 16 µg/mL | ≤ 0.125 µg/mL | 0 |  |
| CCCCCCCC/C=C\CCCCCCCCNC(=N)NCCCCCCCCNC(=N)NCCCCCCCC/C=C\CCCCCCCC | > 128 µg/mL | > 128 µg/mL | 128 µg/mL (≈ 176 µM) | > 128 µg/mL | > 128 µg/mL | 128 µg/mL (≈ 176 µM) | > 128 µg/mL |  |  |  |  |  |  |  |  |  |  |  |  |  | MIC (Enterococcus faecium): 32 µg/mL (≈ 43.9 µM); MIC (Staphylococcus aureus [21]): 32 µg/mL (≈ 43.9 µM); MIC (Enterococcus faecalis [22]): > 64 µg/mL; MIC (Staphylococcus aureus [23]): 64 µg/mL (≈ 87.8 µM); MIC (Staphylococcus aureus [24]): > 64 µg/mL; MIC (Staphylococcus aureus [25]): 64 µg/mL (≈ 87.8 µM); MIC (Enterococcus faecalis [26]): 64 µg/mL (≈ 87.8 µM) |
| CCCCCCCCCCNC(=N)NCCCCCCCCCC | 16 µg/mL (≈ 47.1 µM) |  | 32 µg/mL (≈ 94.2 µM) | 16 µg/mL (≈ 47.1 µM) |  | 64 µg/mL (≈ 188 µM) |  | 64 µg/mL | >=4 | 0 | 8 µg/mL | 0 | 32 µg/mL | 0 | >=4 | ≤ 0.125 µg/mL | 64 µg/mL | 64 µg/mL | ≤ 0.125 µg/mL | 0 |  |
| CCCCCCCC/C=C\CCCCCCCCNC(=N)NCCCCCCCCCC |  |  |  |  |  |  |  | 64 µg/mL | 0 | 0 | 32 µg/mL | 0 | 64 µg/mL | 0 | 0 | 32 µg/mL | 128 µg/mL | 64 µg/mL | 8 µg/mL | 0 |  |
